Common to all, as to format: functional
What all share (details): route intraperitoneal

In assay [1] the test system is Mus musculus. The experiment in a line: Anticonvulsant activity in Swiss Webster mouse assessed as survivors level at 10 mg/kg, ip pretreated 20 mins before PTZ challenge and measured 24 hrs post PTZ challenge relative to control. The essentials: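 Male adult Swiss–Webster mice (22–30 g), 8 per group. Compounds are given ip at 10 mg/kg (0.2% in corn oil) 20 min before PTZ 75 mg/kg ip (1.5% in saline), the minimal convulsive dose. Animals are watched for 1 h after PTZ. Survivors are counted at 24 h and expressed as % survivors against the PTZ-only control. Significance is tested at p<0.05 and p<0.01.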

The test system of assay [2] is Mus musculus. The experiment in a line: Anticonvulsant activity in Swiss Webster mouse assessed as PTZ-induced clonic seizures at 10 mg/kg, ip pretreated 20 mins before PTZ challenge and measured 1 hr post PTZ challenge relative to control. The essentials:
(§1)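 Male adult Swiss–Webster mice, 22–30 g, 12 h light/dark cycle at 25 °C, food and water ad libitum. Compound 10 mg/kg ip (0.2% in corn oil), one group per compound (8 animals), 20 min before PTZ 75 mg/kg ip (1.5% in saline). Watched 1 h for seizure onset (min) and % animals convulsing; 24 h survival noted. Phenobarbital 30 mg/kg reference; p vs PTZ group.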

The subject of assay [3] is Mus musculus. Briefly: Anticonvulsant activity in Swiss Webster mouse assessed as PTZ-induced tonic seizures at 10 mg/kg, ip pretreated 20 mins before PTZ challenge and measured 1 hr post PTZ challenge relative to control. An outline of the steps:
as §1

Assay [4] relates to Mus musculus. Briefly: Anticonvulsant activity in Swiss Webster mouse assessed as PTZ-induced tonic seizures at 30 mg/kg, ip pretreated 20 mins before PTZ challenge and measured 1 hr post PTZ challenge relative to control. An outline of the steps: (§2)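 Male adult Swiss–Webster mice (22–30 g), 8 per group, with a 12 h light/dark cycle at 25 °C. The reference drug phenobarbital sodium is given at 30 mg/kg ip 20 min before PTZ 75 mg/kg ip (1.5% solution in saline). Clonic and tonic seizure onset (min) and % animals convulsing are scored over 1 h. Survivors are counted at 24 h. Comparison is with the PTZ-only group.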

Assay [5] concerns Mus musculus. Briefly: Anticonvulsant activity in Swiss Webster mouse assessed as PTZ-induced clonic seizures at 30 mg/kg, ip pretreated 20 mins before PTZ challenge and measured 1 hr post PTZ challenge relative to control. An outline of the steps: as §2
The test system of assay [6] is Mus musculus. The experiment in a line: Anticonvulsant activity in Swiss Webster mouse assessed as survivors level at 30 mg/kg, ip pretreated 20 mins before PTZ challenge and measured 24 hrs post PTZ challenge relative to control. The essentials: as §2

As for `COc1ccc(C2SCC(=O)N2NC(=O)c2nc3c(C)nn(-c4ccccc4)c3nc2-c2ccccc2)cc1OC` (stereo not given), the survival at 10 mg/kg in the assay with Mus musculus [1] was found to be 100%. For the same compound, the figures for the Activity in the assay with Mus musculus [2] and in the assay with Mus musculus [3] were 87.5% and 0%, respectively.
The matching figures for `Cc1nn(-c2ccccc2)c2nc(-c3ccccc3)c(C(=O)NN3C(=O)CSC3c3ccccc3)nc12` (stereo not given): 87.5%, 75% and 12.5%.
The matching figures for `Cc1nn(-c2ccccc2)c2nc(-c3ccccc3)c(-c3nn4cc(-c5ccccc5)nc4s3)nc12`: 87.5%, 87.5% and 12.5%.
As for `Cc1nn(-c2ccccc2)c2nc(-c3ccccc3)c(C(=O)NN3C(=O)CSC3c3ccc([N+](=O)[O-])cc3)nc12` (stereo not given), the survival at 10 mg/kg in the assay with Mus musculus [1] worked out at 75%. The results for the Activity in the assay with Mus musculus [2] and in the assay with Mus musculus [3] were 87.5% and 25%, respectively.
For the compound `Cc1nn(-c2ccccc2)c2nc(-c3ccccc3)c(C(=O)NN3C(=O)CSC3c3ccc(Cl)cc3)nc12` (stereo not given), the survival at 10 mg/kg in the assay with Mus musculus [1] is 75%. Moreover, the values for the Activity with Mus musculus [2] and in the assay on Mus musculus [3] were 75% and 25%, respectively.
As for `Cc1nn(-c2ccccc2)c2nc(-c3ccccc3)c(C(=O)NN3C(=O)CSC34CCCC4)nc12`, the survival at 10 mg/kg in the assay on Mus musculus [1] amounted to 75%. The values for the Activity with Mus musculus [2] and in the assay with Mus musculus [3] were 100% and 25%, respectively.
The corresponding values for `Cc1nn(-c2ccccc2)c2nc(-c3ccccc3)c(-c3nn4cc(-c5ccc(Br)cc5)nc4s3)nc12` are 62.5%, 87.5% and 37.5%.
The corresponding values for `Cc1nn(-c2ccccc2)c2nc(-c3ccccc3)c(C(=O)NN3C(=O)CSC3(C)C)nc12` are 25%, 100% and 75%.
The matching figures for `Cc1nn(-c2ccccc2)c2nc(-c3ccccc3)c(C(=O)NN3C(=O)CSC34CCCCC4)nc12`: 0%, 100% and 100%.
For `CCC1(c2ccccc2)C(=O)N=C([O-])NC1=O.[Na+]` (stereo not given) [PHENOBARBITAL SODIUM], the Activity in the assay on Mus musculus [4] and in the assay on Mus musculus [5] was 0% in each case. Besides, in the assay with Mus musculus [6], the survival at 30 mg/kg amounted to 100%.

These data come from ChEMBL document CHEMBL3232815, “Synthesis and anticonvulsant activity of some new pyrazolo[3,4-b]pyrazines and related heterocycles” (2014).
